In ChEMBL document CHEMBL1156459, “Discovery of a small molecule antagonist of the parathyroid hormone receptor by using an N-terminal parathyroid hormone peptide probe” (Proc Natl Acad Sci U S A, 2007):
Active and inactive are the calls of the source. The rule behind the calls is not given here. Square brackets hold non-standard residues; d marks the D form. Peptide text beside a SMILES is read from it. * marks the point of attachment. X1 = O=C(c1ccccc1-c1c2ccc(=O)cc-2oc2cc(O)ccc12)*; hArg = N=C(N)NCCCC[C@H](N)C(=O)O; Nle = CCCC[C@H](N)C(=O)O; Aib = CC(C)(N)C(=O)O

What was measured:
[1] = molecular target: T1, Parathyroid hormone/parathyroid hormone-related peptide receptor (Homo sapiens, UniProt Q03431); test: Activity at human PTH/PTH-related peptide receptor expressed in HEK293 cells assessed as induction of luciferase activity by CRE-luciferase reporter assay; format: functional, cell-based
T1 sequence (Q03431 whole entry): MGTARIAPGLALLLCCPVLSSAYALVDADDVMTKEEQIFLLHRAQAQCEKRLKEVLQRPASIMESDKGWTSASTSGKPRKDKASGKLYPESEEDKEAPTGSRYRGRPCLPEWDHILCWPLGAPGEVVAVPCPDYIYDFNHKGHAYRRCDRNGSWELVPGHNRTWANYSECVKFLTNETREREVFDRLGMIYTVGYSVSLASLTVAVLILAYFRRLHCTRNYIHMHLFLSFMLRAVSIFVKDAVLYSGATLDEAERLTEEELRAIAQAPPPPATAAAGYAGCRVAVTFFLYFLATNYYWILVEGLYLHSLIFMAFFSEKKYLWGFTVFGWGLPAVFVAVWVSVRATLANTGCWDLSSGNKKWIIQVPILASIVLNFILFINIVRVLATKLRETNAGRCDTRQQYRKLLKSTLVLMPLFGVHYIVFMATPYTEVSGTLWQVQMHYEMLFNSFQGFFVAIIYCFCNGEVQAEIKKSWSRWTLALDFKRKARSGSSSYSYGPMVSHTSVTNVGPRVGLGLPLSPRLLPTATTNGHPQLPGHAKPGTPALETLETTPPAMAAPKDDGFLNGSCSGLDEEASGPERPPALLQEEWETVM

[2] = molecular target: T1, Parathyroid hormone/parathyroid hormone-related peptide receptor; test: Displacement of [125I]DPC-AJ1951 from PTH/PTH-related peptide receptor expressed in HKRK-B28 cells; format: cell-based
How it was run: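 Whole HKRK-B28 cells plated at 30,000/well and incubated overnight at 37°C, 5% CO2. Incubated 3 h at room temperature, washed three times, bound radioactivity counted by scintillation.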

[3] = molecular target: T1, Parathyroid hormone/parathyroid hormone-related peptide receptor; test: Activity at human PTH/PTH-related peptide receptor expressed in SAOS2 cells assessed as cAMP formation; format: functional, cell-based, SAOS-2
How it was run: (§1)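 Nonconfluent cells grown at 37°C in DMEM with 10% FBS, refed 12–24 h before assay. Rinsed with warm PBS, detached with prewarmed EDTA (37°C, 5–10 min), spun at 300 × g for 5 min. Resuspended in HBSS/5 mM Hepes/0.1% BSA/0.5 mM IBMX, pH 7.4. cAMP read by AlphaScreen.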

[4] = molecular target: T2, Parathyroid hormone/parathyroid hormone-related peptide receptor (Rattus norvegicus, UniProt P25961); test: Activity at rat PTH/PTH-related peptide receptor expressed in rat UMR106 cells assessed as cAMP formation; format: functional, cell-based; how it was run: as §1
T2 sequence (P25961 whole entry): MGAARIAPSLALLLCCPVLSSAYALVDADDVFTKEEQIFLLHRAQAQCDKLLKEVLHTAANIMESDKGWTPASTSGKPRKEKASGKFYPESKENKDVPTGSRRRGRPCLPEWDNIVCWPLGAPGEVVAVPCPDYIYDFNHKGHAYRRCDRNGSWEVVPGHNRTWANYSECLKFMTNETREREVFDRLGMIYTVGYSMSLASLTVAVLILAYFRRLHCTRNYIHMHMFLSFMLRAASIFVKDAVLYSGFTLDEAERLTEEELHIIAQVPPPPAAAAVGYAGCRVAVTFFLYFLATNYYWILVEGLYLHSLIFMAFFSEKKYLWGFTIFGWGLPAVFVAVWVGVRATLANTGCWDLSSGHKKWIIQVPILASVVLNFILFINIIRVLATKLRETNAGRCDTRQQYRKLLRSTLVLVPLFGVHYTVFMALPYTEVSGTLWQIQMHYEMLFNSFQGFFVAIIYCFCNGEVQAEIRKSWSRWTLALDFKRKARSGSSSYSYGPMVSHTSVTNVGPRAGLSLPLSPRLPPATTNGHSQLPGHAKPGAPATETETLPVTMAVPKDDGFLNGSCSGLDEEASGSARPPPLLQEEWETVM

[5] = organism: Mus musculus; test: Inhibition of bone mineralization in embryonic mouse metatarsal; format: functional

| EC50 [1] [nM] | IC50 [2] [nM] | EC50 [3] [nM] | EC50 [4] [nM] | Structure (SMILES) | Activity [5] |
| --- | --- | --- | --- | --- | --- |
| 0.92 | 13.5 | 7.2 | – | CCCC[C@H](NC(=O)[C@H](CC(C)C)NC(=O)[C@H](CCC(N)=O)NC(=O)[C@@H](NC(=O)[C@H](CCC(=O)O)NC(=O)C(C)(C)NC(=O)[C@@H](NC(=O)C(C)(C)N)C(C)C)[C@@H](C)CC)C(=O)N[C@@H](Cc1cnc[nH]1)C(=O)N[C@@H](CCC(N)=O)C(=O)N[C@@H](CCCNC(=N)N)C(=O)N[C@@H](C)C(=O)N[C@@H](CCCCNC(=O)c1ccccc1-c1c2ccc(=O)cc-2oc2cc(O)ccc12)C(=O)N[C@@H](Cc1ccc(O)cc1)C(N)=O (H-[Aib]V[Aib]EIQL[Nle]HQRAK(X1)Y-NH2) | – |
| 13 | 10600 | 1430 | 344 | CCCC[C@H](NC(=O)[C@H](CC(C)C)NC(=O)[C@H](CCC(N)=O)NC(=O)[C@@H](NC(=O)[C@H](CCC(=O)O)NC(=O)[C@H](C)NC(=O)[C@@H](NC(=O)[C@H](C)N)C(C)C)[C@@H](C)CC)C(=O)N[C@@H](Cc1cnc[nH]1)C(=O)N[C@@H](CCC(N)=O)C(=O)N[C@@H](CCCCNC(=N)N)C(=O)N[C@@H](C)C(=O)N[C@@H](CCCCN)C(=O)N[C@@H](Cc1ccc(O)cc1)C(N)=O (H-AVAEIQL[Nle]HQ[hArg]AKY-NH2) | – |
| 0.06 | 7.2 | – | – | CCCC[C@H](NC(=O)[C@H](CC(C)C)NC(=O)[C@H](CCC(N)=O)NC(=O)[C@@H](NC(=O)[C@H](CCC(=O)O)NC(=O)C(C)(C)NC(=O)[C@@H](NC(=O)C(C)(C)N)C(C)C)[C@@H](C)CC)C(=O)N[C@@H](Cc1cnc[nH]1)C(=O)N[C@@H](CCC(N)=O)C(=O)N[C@@H](CCCCN=C(N)N)C(=O)N[C@@H](C)C(=O)N[C@@H](CCCCN)C(=O)N[C@@H](Cc1ccc(O)cc1)C(N)=O (H-[Aib]V[Aib]EIQL[Nle]HQ[hArg]AKY-NH2) | – |
| – | – | – | – | CC[C@H](C)[C@H](NC(=O)[C@H](CCC(=O)O)NC(=O)C(C)(C)NC(=O)[C@@H](NC(=O)C(C)(C)N)C(C)C)C(=O)N[C@@H](CCC(N)=O)C(=O)N[C@@H](CC(C)C)C(=O)N[C@@H](CCSC)C(=O)N[C@@H](Cc1cnc[nH]1)C(=O)N[C@@H](CCC(N)=O)C(=O)N[C@@H](CCCCNC(=N)N)C(=O)N[C@@H](C)C(=O)N[C@@H](CCCCN)C(=O)N[C@@H](Cc1c[nH]c2ccccc12)C(=O)O (H-[Aib]V[Aib]EIQLMHQ[hArg]AKW-OH) | Active |
